The target in test [1] is T1, Orexin/Hypocretin receptor type 1 (Homo sapiens, UniProt O43613).
T1 sequence (O43613 whole entry): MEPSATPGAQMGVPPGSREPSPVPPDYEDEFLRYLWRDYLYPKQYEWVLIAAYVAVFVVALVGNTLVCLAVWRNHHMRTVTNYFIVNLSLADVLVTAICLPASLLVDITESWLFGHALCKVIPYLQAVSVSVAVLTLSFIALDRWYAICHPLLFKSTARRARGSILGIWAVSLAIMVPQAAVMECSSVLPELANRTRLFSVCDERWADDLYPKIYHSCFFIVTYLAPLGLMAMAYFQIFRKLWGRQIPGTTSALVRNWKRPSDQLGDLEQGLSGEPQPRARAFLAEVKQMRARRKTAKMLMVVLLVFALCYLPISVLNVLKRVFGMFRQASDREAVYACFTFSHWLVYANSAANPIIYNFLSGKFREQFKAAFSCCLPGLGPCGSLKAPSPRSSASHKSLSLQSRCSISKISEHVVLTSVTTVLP
The test is described as follows: Agonist activity at human OX1 receptor overexpressed in CHO-RD-HGA16 cells assessed as calcium mobilization after 15 mins by fluorescence assay. The class given is functional, cell-based. In outline:
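EC50 from 8-point half-log concentration-response curves. Values are means of at least three independent experiments in duplicate, with SEM, or means of two independent duplicate experiments.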
(In general: A change in cytosolic calcium serves as a functional read-out for many receptors and channels.)

The species entered for a further test is Homo sapiens. The test is described as follows: Selectivity ratio of EC50 for human OX2 receptor to EC50 for human OX1 receptor.
In another test the target is T2, Orexin receptor type 2 (Homo sapiens, UniProt O43614).
T2 sequence (O43614 whole entry): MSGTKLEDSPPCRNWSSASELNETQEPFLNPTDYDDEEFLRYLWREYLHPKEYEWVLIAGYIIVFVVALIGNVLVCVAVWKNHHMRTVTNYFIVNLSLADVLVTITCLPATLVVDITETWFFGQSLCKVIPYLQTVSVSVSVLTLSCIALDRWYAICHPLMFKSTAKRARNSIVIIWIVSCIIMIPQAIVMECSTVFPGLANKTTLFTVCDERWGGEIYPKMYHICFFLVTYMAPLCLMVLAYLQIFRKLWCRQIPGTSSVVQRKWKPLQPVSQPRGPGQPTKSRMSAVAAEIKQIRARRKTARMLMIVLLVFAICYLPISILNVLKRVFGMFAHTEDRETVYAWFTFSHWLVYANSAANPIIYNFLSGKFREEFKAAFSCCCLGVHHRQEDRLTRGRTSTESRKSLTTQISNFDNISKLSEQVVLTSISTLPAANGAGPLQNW
The test is described as follows: Agonist activity at human OX2 receptor overexpressed in CHO-RD-HGA16 cells assessed as calcium mobilization after 15 mins by fluorescence assay. It is filed as functional, cell-based.

The structures appear in SMILES notation. pEC50: −log10 of the molar value. Where a SMILES comes first, the peptide text is derived from it.

Take `CC[C@H](C)[C@H](NC(=O)CNC(=O)[C@H](C)NC(=O)[C@H](C)NC(=O)[C@H](Cc1cnc[nH]1)NC(=O)[C@H](CC(N)=O)NC(=O)CNC(=O)[C@H](C)NC(=O)CNC(=O)[C@H](Cc1cnc[nH]1)NC(=O)[C@H](CC(C)C)NC(=O)[C@@H]1CCCN1C(=O)[C@H](CCC(=O)O)NC(=O)[C@@H](N)Cc1ccc(O)cc1)C(=O)N[C@@H](CC(C)C)C(=O)N[C@H](C(=O)N[C@@H](CC(C)C)C(N)=O)[C@@H](C)O` (H-YEPLHGAGNHAAGILTL-NH2): the pEC50 in test [1] is 6.06; on Orexin receptor type 2, 6.00. The Ratio EC50 in the test listed under Homo sapiens amounted to 1.2.

For the compound `CC[C@H](C)[C@H](NC(=O)CNC(=O)[C@H](C)NC(=O)[C@H](C)NC(=O)[C@H](Cc1cnc[nH]1)NC(=O)[C@H](CC(N)=O)NC(=O)CNC(=O)[C@@H](C)NC(=O)CNC(=O)[C@H](Cc1cnc[nH]1)NC(=O)[C@H](CC(C)C)NC(=O)[C@H](CC(C)C)NC(=O)[C@H](CCC(=O)O)NC(=O)[C@@H](N)Cc1ccc(O)cc1)C(=O)N[C@@H](CC(C)C)C(=O)N[C@H](C(=O)N[C@@H](CC(C)C)C(N)=O)[C@@H](C)O`, the negative logarithm of the EC50 (pEC50) in test [1] was 5.51; at Orexin receptor type 2 it was 5.72. In the test listed under Homo sapiens, the Ratio EC50 worked out at 0.6.

On to `CC[C@H](C)[C@H](NC(=O)CNC(=O)[C@H](C)NC(=O)[C@H](C)NC(=O)[C@H](Cc1cnc[nH]1)NC(=O)[C@H](CC(N)=O)NC(=O)CNC(=O)[C@H](C)NC(=O)CNC(=O)[C@H](Cc1cnc[nH]1)NC(=O)[C@H](CC(C)C)NC(=O)[C@H](CC(C)C)NC(=O)[C@H](CCC(=O)O)NC(=O)[C@H](Cc1ccc(O)cc1)NC(=O)[C@H](CC(C)C)NC(=O)[C@@H](N)CCCNC(=N)N)C(=O)N[C@@H](CC(C)C)C(=O)N[C@H](C(=O)N[C@@H](CC(C)C)C(N)=O)[C@@H](C)O` (H-RLYELLHGAGNHAAGILTL-NH2), for which the figures for the pEC50 (in test [1]; on Orexin receptor type 2) were 7.19 and 6.01, respectively.

With `CC[C@H](C)[C@H](NC(=O)CNC(=O)[C@H](C)NC(=O)[C@H](C)NC(=O)[C@H](Cc1cnc[nH]1)NC(=O)[C@H](CC(N)=O)NC(=O)CNC(=O)[C@H](C)NC(=O)[C@H](C)NC(=O)[C@H](Cc1cnc[nH]1)NC(=O)[C@H](CC(C)C)NC(=O)[C@H](CC(C)C)NC(=O)[C@H](CCC(=O)O)NC(=O)[C@@H](N)Cc1ccc(O)cc1)C(=O)N[C@@H](CC(C)C)C(=O)N[C@H](C(=O)N[C@@H](CC(C)C)C(N)=O)[C@@H](C)O` (H-YELLHAAGNHAAGILTL-NH2), the pEC50 in test [1] was 6.37; at Orexin receptor type 2, 5.84. The Ratio EC50 in the test filed under Homo sapiens is 3.4.

Regarding `CC[C@H](C)[C@H](NC(=O)CNC(=O)[C@H](C)NC(=O)[C@H](C)NC(=O)[C@H](Cc1cnc[nH]1)NC(=O)[C@H](CC(N)=O)NC(=O)CNC(=O)[C@H](C)NC(=O)CNC(=O)[C@H](Cc1cnc[nH]1)NC(=O)[C@H](CC(C)C)NC(=O)[C@H](CC(C)C)NC(=O)[C@@H](CCC(=O)O)NC(=O)[C@@H](N)Cc1ccc(O)cc1)C(=O)N[C@@H](CC(C)C)C(=O)N[C@H](C(=O)N[C@@H](CC(C)C)C(N)=O)[C@@H](C)O`, the pEC50 in test [1] is 6.13; on Orexin receptor type 2, 5.67. For the same compound, the Ratio EC50 in the test listed under Homo sapiens stood at 2.9.

Consider `CC[C@H](C)[C@H](NC(=O)CNC(=O)[C@H](C)NC(=O)[C@H](C)NC(=O)[C@H](C)NC(=O)[C@H](CC(N)=O)NC(=O)CNC(=O)[C@H](C)NC(=O)CNC(=O)[C@H](Cc1cnc[nH]1)NC(=O)[C@H](CC(C)C)NC(=O)[C@H](CC(C)C)NC(=O)[C@H](CCC(=O)O)NC(=O)[C@@H](N)Cc1ccc(O)cc1)C(=O)N[C@@H](CC(C)C)C(=O)N[C@H](C(=O)N[C@@H](CC(C)C)C(N)=O)[C@@H](C)O` (H-YELLHGAGNAAAGILTL-NH2), for which the values for the negative-log EC50 (pEC50) (in test [1]; on Orexin receptor type 2) were 5.51 and 5.80, respectively. Further, the Ratio EC50 in the test listed under Homo sapiens amounted to 0.5.

Take `CC[C@H](C)[C@H](NC(=O)CNC(=O)[C@H](C)NC(=O)[C@H](C)NC(=O)[C@H](Cc1cnc[nH]1)NC(=O)[C@H](CC(N)=O)NC(=O)[C@H](C)NC(=O)[C@H](C)NC(=O)CNC(=O)[C@H](Cc1cnc[nH]1)NC(=O)[C@H](CC(C)C)NC(=O)[C@H](CC(C)C)NC(=O)[C@H](CCC(=O)O)NC(=O)[C@@H](N)Cc1ccc(O)cc1)C(=O)N[C@@H](CC(C)C)C(=O)N[C@H](C(=O)N[C@@H](CC(C)C)C(N)=O)[C@@H](C)O` (H-YELLHGAANHAAGILTL-NH2): the negative logarithm of the EC50 (pEC50) was 5.98 in test [1] and 5.87 at Orexin receptor type 2. In addition, the Ratio EC50 in the test filed under Homo sapiens came out at 1.3.

With `CC[C@H](C)[C@H](NC(=O)CNC(=O)[C@H](C)NC(=O)[C@H](C)NC(=O)[C@H](Cc1cnc[nH]1)NC(=O)[C@H](CC(N)=O)NC(=O)CNC(=O)[C@H](C)NC(=O)CNC(=O)[C@H](Cc1cnc[nH]1)NC(=O)[C@H](CC(C)C)NC(=O)[C@H](CC(C)C)NC(=O)[C@H](C)NC(=O)[C@@H](N)Cc1ccc(O)cc1)C(=O)N[C@@H](CC(C)C)C(=O)N[C@H](C(=O)N[C@@H](CC(C)C)C(N)=O)[C@@H](C)O` (H-YALLHGAGNHAAGILTL-NH2), the pEC50 in test [1] was 7.10; on Orexin receptor type 2, 6.36. Also, in the test filed under Homo sapiens, the Ratio EC50 worked out at 5.6.

As for `CC[C@H](C)[C@H](NC(=O)CNC(=O)[C@H](C)NC(=O)[C@H](C)NC(=O)[C@H](Cc1c[nH]cn1)NC(=O)[C@H](CC(N)=O)NC(=O)CNC(=O)[C@H](C)NC(=O)CNC(=O)[C@H](Cc1c[nH]cn1)NC(=O)[C@H](CC(C)C)NC(=O)[C@@H](N)CC(C)C)C(=O)N[C@@H](CC(C)C)C(=O)N[C@H](C(=O)N[C@@H](CC(C)C)C(N)=O)[C@@H](C)O` (H-LLHGAGNHAAGILTL-NH2), the values for the pEC50 (in test [1]; on Orexin receptor type 2) were 5.86 and 6.02, respectively. Moreover, the Ratio EC50 in the test listed under Homo sapiens was 0.7.

For `CC[C@H](C)[C@H](NC(=O)CNC(=O)[C@H](C)NC(=O)[C@H](C)NC(=O)[C@H](Cc1cnc[nH]1)NC(=O)[C@H](CC(N)=O)NC(=O)CNC(=O)[C@H](C)NC(=O)CNC(=O)[C@H](Cc1cnc[nH]1)NC(=O)[C@H](CC(C)C)NC(=O)[C@H](C)NC(=O)[C@H](CCC(=O)O)NC(=O)[C@@H](N)Cc1ccc(O)cc1)C(=O)N[C@@H](CC(C)C)C(=O)N[C@H](C(=O)N[C@@H](CC(C)C)C(N)=O)[C@@H](C)O` (H-YEALHGAGNHAAGILTL-NH2), the negative logarithm of the EC50 (pEC50) in test [1] is 6.67; on Orexin receptor type 2 it was 5.72. For the same compound, the Ratio EC50 in the test listed under Homo sapiens was 8.9.

In the case of `CC[C@H](C)[C@H](NC(=O)CNC(=O)[C@H](C)NC(=O)[C@H](C)NC(=O)[C@H](Cc1c[nH]cn1)NC(=O)[C@H](CC(N)=O)NC(=O)CNC(=O)[C@H](C)NC(=O)CNC(=O)[C@H](Cc1c[nH]cn1)NC(=O)[C@H](CC(C)C)NC(=O)[C@H](CC(C)C)NC(=O)[C@H](CCC(=O)O)NC(=O)[C@H](Cc1ccc(O)cc1)NC(=O)[C@H](CC(C)C)NC(=O)[C@@H](N)CCCN=C(N)N)C(=O)N[C@@H](CC(C)C)C(=O)N[C@H](C(=O)N[C@@H](CC(C)C)C(N)=O)[C@@H](C)O` (H-RLYELLHGAGNHAAGILTL-NH2), in the test filed under Homo sapiens, the Ratio EC50 is 15.

Turning to `CC[C@H](C)[C@H](NC(=O)CNC(=O)[C@H](C)NC(=O)[C@H](C)NC(=O)[C@H](Cc1cnc[nH]1)NC(=O)[C@H](CC(N)=O)NC(=O)CNC(=O)[C@H](C)NC(=O)CNC(=O)[C@@H](Cc1cnc[nH]1)NC(=O)[C@H](CC(C)C)NC(=O)[C@H](CC(C)C)NC(=O)[C@H](CCC(=O)O)NC(=O)[C@@H](N)Cc1ccc(O)cc1)C(=O)N[C@@H](CC(C)C)C(=O)N[C@H](C(=O)N[C@@H](CC(C)C)C(N)=O)[C@@H](C)O`, the negative logarithm of the EC50 (pEC50) was 5.81 in test [1] and 6.21 on Orexin receptor type 2. For the same compound, the Ratio EC50 in the test listed under Homo sapiens came to 0.4.

In the case of `CC[C@H](C)[C@H](NC(=O)CNC(=O)[C@H](C)NC(=O)[C@H](C)NC(=O)[C@H](Cc1c[nH]cn1)NC(=O)[C@H](CC(N)=O)NC(=O)CNC(=O)[C@H](C)NC(=O)CNC(=O)[C@H](Cc1c[nH]cn1)NC(=O)[C@H](CC(C)C)NC(=O)[C@H](CC(C)C)NC(=O)[C@H](CCC(=O)O)NC(=O)[C@@H](N)Cc1ccc(O)cc1)C(=O)N[C@@H](CC(C)C)C(=O)N[C@H](C(=O)N[C@@H](CC(C)C)C(N)=O)[C@@H](C)O`, in the test filed under Homo sapiens, the Ratio EC50 stood at 23.

Take `CC[C@H](C)[C@H](NC(=O)CNC(=O)[C@H](C)NC(=O)[C@H](C)NC(=O)[C@H](Cc1cnc[nH]1)NC(=O)[C@H](CC(N)=O)NC(=O)CNC(=O)[C@H](C)NC(=O)CNC(=O)[C@H](Cc1cnc[nH]1)NC(=O)[C@H](CC(C)C)NC(=O)[C@H](CC(C)C)NC(=O)[C@H](CCC(=O)O)NC(=O)[C@@H](N)Cc1ccc(O)cc1)C(=O)N[C@@H](CC(C)C)C(=O)N[C@H](C(=O)N[C@@H](CC(C)C)C(N)=O)[C@@H](C)O`: the negative logarithm of the EC50 (pEC50) in test [1] was 8.08; at Orexin receptor type 2 it was 6.73.

Broadly, the pEC50 is the negative decadic logarithm of the EC50, by convention in mol/L.

For the origin of these results see ChEMBL document CHEMBL3102805, “Truncated Orexin Peptides: Structure-Activity Relationship Studies” (ACS Med Chem Lett, 2013).
